Reference: ChEMBL document CHEMBL2046346, “Discovery of phenylpropanoic acid derivatives containing polar functionalities as potent and orally bioavailable G protein-coupled receptor 40 agonists for the treatment of type 2 diabetes” (J Med Chem, 2012)
Activity calls are given as the source filed them. No cut-off for these calls is given here.

How the values were obtained:
[1] = Cytotoxicity against human HepG2 cells assessed as intracellular ATP level at 30 uM after 24 hrs by ATPlite assay relative to control; type: cell-based; conditions: read-out: Activity
Outline: (§1)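 HepG2 cells seeded 2 × 10^4/well, treated 1 day in DMEM with 0.5% FBS, 2 mM L-glutamine, 1 mM pyruvate. ATP measured by ATPlite luminescence; % of 1% DMSO control (RLU ratio ×100), n = 3.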

[2] = target: Free fatty acid receptor 1 (Rattus norvegicus, UniProt Q8K3T4); experiment: Displacement of 3-[4-({2',6'-dimethyl-6-[(4-[3H])phenylmethoxy]biphenyl-3-yl}methoxy)phenyl] propanoic acid from rat GPR40 receptor expressed in CHO cell membrane after 90 mins by liquid scintillation counting in the presence of 0.2% BSA; type: cell membranes
Sequence of Free fatty acid receptor 1 (Rattus norvegicus, UniProt Q8K3T4) (Q8K3T4 whole entry): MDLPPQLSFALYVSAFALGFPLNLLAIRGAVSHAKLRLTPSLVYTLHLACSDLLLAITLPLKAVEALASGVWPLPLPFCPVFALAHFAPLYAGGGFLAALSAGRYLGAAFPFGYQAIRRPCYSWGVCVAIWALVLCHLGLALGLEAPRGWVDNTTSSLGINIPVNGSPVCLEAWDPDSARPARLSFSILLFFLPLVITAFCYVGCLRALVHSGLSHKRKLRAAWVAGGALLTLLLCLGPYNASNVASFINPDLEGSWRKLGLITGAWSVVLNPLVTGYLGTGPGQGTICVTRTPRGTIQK
Outline: (§2)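 Membranes from CHO lines stably expressing human or rat GPR40, buffer 25 mmol/L Tris-HCl pH 7.5, 5 mmol/L EDTA, protease inhibitors, 0.05% CHAPS, 0.2% fatty-acid-free BSA. Tritiated ligand at 2 or 6 nmol/L with graded test compound, 90 min room temperature, GF/C filtration, scintillation counting. Nonspecific binding: 10 μmol/L unlabeled ligand. IC50 by nonlinear regression, Ki = IC50/(1+[L]/Kd).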

[3] = target: T1, Free fatty acid receptor 1 (Homo sapiens, UniProt O14842); experiment: Displacement of 3-[4-({2',6'-dimethyl-6-[(4-[3H])phenylmethoxy]biphenyl-3-yl}methoxy)phenyl] propanoic acid from human GPR40 receptor expressed in CHO cell membrane after 90 mins by liquid scintillation counting in the presence of 0.2% BSA; type: cell membranes; outline: as §2
T1 sequence (O14842 whole entry): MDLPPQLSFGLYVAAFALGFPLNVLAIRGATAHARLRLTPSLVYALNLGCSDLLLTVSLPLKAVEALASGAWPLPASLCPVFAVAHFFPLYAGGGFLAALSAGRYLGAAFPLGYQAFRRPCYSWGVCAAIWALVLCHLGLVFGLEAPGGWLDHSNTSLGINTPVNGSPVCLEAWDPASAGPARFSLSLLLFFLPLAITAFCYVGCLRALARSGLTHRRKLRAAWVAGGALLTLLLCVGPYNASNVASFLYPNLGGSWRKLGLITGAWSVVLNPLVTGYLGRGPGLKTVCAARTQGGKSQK

[4] = target: T1, Free fatty acid receptor 1; experiment: Agonist activity at human GPR40 receptor expressed in CHO cells assessed as increase in intracellular calcium level for 90 secs by FLIPR assay in the presence of 0.1% BSA; type: functional, cell-based
Outline: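 CHO dhfr cells stably expressing human GPR40 plated overnight, loaded 60 min at 37 °C with Fluo 4 AM (2.5 μg/mL), 2.5 mmol/L probenecid, 0.1% fatty acid-free BSA. Ca2+ rise after compound addition read 90 s; response scaled between vehicle (0%) and 10 μM γ-linolenic acid (100%).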

[5] = test system: HepG2; experiment: Induction of apoptosis in human HepG2 cells assessed as caspase 3/7 activity at 10 uM after 24 hrs by caspase Glo assay relative to staurosporine; type: cell-based; conditions: hepg2, 24 h
Outline: (§3)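 HepG2 cells seeded 2 × 10^4/well, treated 1 day in DMEM with 0.5% FBS, 2 mM L-glutamine, 1 mM pyruvate. Caspase-Glo 3/7 luminescence; activity = (compound − 1% DMSO)/(30 μM staurosporine − 1% DMSO) ×100, n = 3.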

[6] = Lipophilicity, log D of the compound by RP-HPLC analysis; type: physicochemical
[7] = test system: HepG2; experiment: Induction of apoptosis in human HepG2 cells assessed as caspase 3/7 activity at 30 uM after 24 hrs by caspase Glo assay relative to staurosporine; type: cell-based; conditions: hepg2, 24 h; outline: as §3
[8] = Cytotoxicity against human HepG2 cells assessed as intracellular ATP level at 10 uM after 24 hrs by ATPlite assay relative to control; type: cell-based; conditions: read-out: Activity; outline: as §1
[9] = Metabolic stability in rat hepatic microsomes; type: ADME; conditions: liver microsomes, read-out: Stability
[10] = Metabolic stability in human hepatic microsomes; type: ADME; conditions: liver microsomes, read-out: Stability
[11] = organism: Rattus norvegicus; experiment: Insulinotropic activity in rat INS1(833/15) cells assessed as increase in insulin secretion at 10 uM after 2 hrs by competitive enzyme immunoassay in the presence of low concentration of glucose; type: functional, cell-based
Outline: (§4)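 INS-1 833/15 cells seeded on poly-L-lysine, cultured 2 days, preincubated in KRBH (0.2% FFA-free BSA) with 1 mM glucose, then 2 h in KRBH at 1–16 mM glucose with or without compound (DMSO vehicle). Secreted insulin by EIA; expressed as fold over 1 mM glucose alone, mean ± SD (n = 3–6).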

[12] = organism: Rattus norvegicus; experiment: Insulinotropic activity in rat INS1(833/15) cells assessed as increase in insulin secretion at 10 uM after 2 hrs by competitive enzyme immunoassay in the presence of 16 mM glucose; type: functional, cell-based; outline: as §4
[13] = organism: Rattus norvegicus; experiment: Insulinotropic activity in rat INS1(833/15) cells assessed as increase in insulin secretion at 10 uM after 2 hrs by competitive enzyme immunoassay in the presence of 11 mM glucose; type: functional, cell-based; outline: as §4
[14] = organism: Rattus norvegicus; experiment: Insulinotropic activity in rat INS1(833/15) cells assessed as increase in insulin secretion at 30 uM after 2 hrs by competitive enzyme immunoassay in the presence of 11 mM glucose; type: functional, cell-based; outline: as §4
[15] = organism: Rattus norvegicus; experiment: Insulinotropic activity in rat INS1(833/15) cells assessed as increase in insulin secretion at 30 uM after 2 hrs by competitive enzyme immunoassay in the presence of low concentration of glucose; type: functional, cell-based; outline: as §4
[16] = test system: Rattus norvegicus; experiment: Induction of hypoglycemia in fasted Sprague-Dawley rat assessed as increase in insulin secretion level at 30 mg/kg, po after 30 mins; type: organism-based; set-up: dose 30 mg/kg, route oral; conditions: in vivo, 0.5 h
Outline: (§5)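 Eight-week-old male SD rats fasted overnight, grouped by body weight (n = 6), single oral dose in 0.5% methylcellulose vehicle; tail-vein blood before and 0.5, 1, 2, 3 h after dosing; plasma glucose by analyzer, insulin by ELISA; mean ± SD.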

[17] = organism: Rattus norvegicus; experiment: Insulinotropic activity in rat INS1(833/15) cells assessed as increase in insulin secretion at 30 uM after 2 hrs by competitive enzyme immunoassay in the presence of 16 mM glucose; type: functional, cell-based; outline: as §4
[18] = test system: Rattus norvegicus; experiment: Induction of hypoglycemia in fasted Sprague-Dawley rat assessed as decrease in plasma glucose level below normal fasting level at 10 mg/kg, po; type: organism-based; set-up: dose 10 mg/kg, route oral; conditions: in vivo; outline: as §5
[19] = organism: Rattus norvegicus; experiment: Insulinotropic activity in rat INS1(833/15) cells assessed as increase in insulin secretion at 1 uM after 2 hrs by competitive enzyme immunoassay in the presence of 4 mM glucose; type: functional, cell-based; outline: as §4
[20] = organism: Rattus norvegicus; experiment: Insulinotropic activity in rat INS1(833/15) cells assessed as increase in insulin secretion at 1 uM after 2 hrs by competitive enzyme immunoassay in the presence of >6 mM glucose; type: functional, cell-based; outline: as §4
[21] = organism: Rattus norvegicus; experiment: Insulinotropic activity in rat INS1(833/15) cells assessed as increase in insulin secretion at 1 uM after 2 hrs by competitive enzyme immunoassay in the presence of 16 mM glucose; type: functional, cell-based; outline: as §4
[22] = organism: Rattus norvegicus; experiment: Insulinotropic activity in rat INS1(833/15) cells assessed as increase in insulin secretion at >0.1 uM after 2 hrs by competitive enzyme immunoassay in the presence of 11 mM glucose; type: functional, cell-based; outline: as §4
[23] = organism: Rattus norvegicus; experiment: Insulinotropic activity in rat INS1(833/15) cells assessed as increase in insulin secretion after 2 hrs by competitive enzyme immunoassay in the presence of 11 mM glucose; type: functional, cell-based; outline: as §4
[24] = organism: Rattus norvegicus; experiment: Insulinotropic activity in rat INS1(833/15) cells assessed as increase in insulin secretion at 1 uM after 2 hrs by competitive enzyme immunoassay in the presence of 1 mM glucose; type: functional, cell-based; outline: as §4

Row | SMILES | Ki [2] [nM] | Ki [3] [nM] | EC50 [4] [nM] | logD [6] | microsomal CLint [10] [µL/min/mg] | viability at 24 h, 30 µM [1] [%] | Activity [5] [%] | Activity [7] [%] | viability at 24 h, 10 µM [8] [%] | also measured
1 | Cc1cc(OCC2(O)CCS(=O)(=O)CC2)cc(C)c1-c1cccc(COc2ccc(CCC(=O)O)c(F)c2)c1 | 8.2 | 19 | 15 | 2.78 | – | 61.5 | -0.2 | 2.8 | 88.6 | –
2 | CCS(=O)(=O)CCOc1cc(C)c(-c2cccc(COc3ccc(CCC(=O)O)c(F)c3)c2)c(C)c1 | 4.2 | 15 | 25 | 3.02 | 6 | 32.5 | -1.1 | 17.7 | 79.8 | microsomal CLint [9]: 10 µL/min/mg
3 | CC(C)[C@H]1CC[C@H](C(=O)N[C@H](Cc2ccccc2)C(=O)O)CC1 | – | – | – | – | – | – | – | – | – | Activity [11]: Active; Activity [12]: Active; Activity [13]: Active
4 | COc1ccc(Cl)cc1C(=O)NCCc1ccc(S(=O)(=O)NC(=O)NC2CCCCC2)cc1 [GLYBURIDE] | – | – | – | – | – | – | – | – | – | Activity [14]: Active; Activity [15]: Active; Activity [16]: Toxic; Activity [17]: Active; Activity [18]: Toxic
5 | Cc1cc(OC2CCS(=O)(=O)CC2)cc(C)c1-c1cccc(CNc2ccc(CCC(=O)O)c(F)c2)c1 | 5.1 | 18 | 23 | 2.44 | – | 60.7 | -0.5 | -0.7 | 78.8 | –
6 | CCOCCOc1cc(C)c(-c2cccc(CNc3ccc(CCC(=O)O)c(F)c3)c2)c(C)c1.Cl | 6.2 | 18 | 26 | 3.49 | – | 48.5 | 5.3 | 1.2 | 9.9 | –
7 | CCS(=O)(=O)CCOc1cc(C)c(-c2cccc(CNc3ccc(CCC(=O)O)c(F)c3)c2)c(C)c1 | 4.5 | 20 | 99 | 2.39 | 2 | 45.7 | -1 | -0.9 | 79.8 | –
8 | Cc1cc(OC2CCS(=O)(=O)CC2)cc(C)c1-c1cccc(COc2ccc(CCC(=O)O)c(F)c2)c1 | 6.4 | 16 | 25 | 3.06 | 3 | 38 | -0.5 | 28.9 | 79.8 | Activity [19]: inactive; Activity [20]: Active; Activity [21]: Active; Activity [22]: Active; Activity [23]: Dose-dependent effect; Activity [24]: inactive
9 | Cc1cc(OCCCN2CCCC2=O)cc(C)c1-c1cccc(COc2ccc(CCC(=O)O)c(F)c2)c1 | 9.7 | 21 | 32 | 3.51 | 7 | 30.3 | 0.2 | 20.3 | 54.1 | microsomal CLint [9]: 5 µL/min/mg

Second part, led by results:

Row | Ki [2] [nM] | Ki [3] [nM] | EC50 [4] [nM] | logD [6] | microsomal CLint [10] [µL/min/mg] | SMILES | viability at 24 h, 30 µM [1] [%] | Activity [5] [%] | Activity [7] [%] | viability at 24 h, 10 µM [8] [%] | also measured
10 | 6.7 | 12 | 31 | 4.23 | – | Cc1cccc(Oc2cc(C)c(-c3cccc(COc4ccc(CCC(=O)O)c(F)c4)c3)c(C)c2)n1.Cl | 47.5 | -0.4 | 41.1 | 56.7 | –
11 | 30 | 58 | 40 | 4.22 | – | Cc1cccc(C)c1-c1cccc(COc2ccc(CCC(=O)O)cc2)c1C | – | – | – | – | –
12 | 6.7 | 20 | 23 | 4.1 | – | Cc1cc(OC2CCOCC2)cc(C)c1-c1cccc(COc2ccc(CCC(=O)O)c(F)c2)c1 | 38.1 | 0.9 | 42.8 | 60.3 | –
13 | 120 | 99 | – | 4.16 | – | COc1cc(COc2ccc(CCC(=O)O)c(F)c2)cc(-c2c(C)cccc2C)c1 | – | – | – | – | –
14 | 10000 | 520 | – | 4.04 | – | COc1ccc(-c2c(C)cccc2C)cc1COc1ccc(CCC(=O)O)cc1 | – | – | – | – | –
15 | 6.2 | 25 | 12 | 3.83 | – | COc1cc(C)c(-c2cccc(COc3ccc(CCC(=O)O)cc3)c2)c(C)c1 | – | – | – | – | –
16 | 5.6 | 16 | 15 | 4.61 | – | Cc1cc(OCC2CC2)cc(C)c1-c1cccc(COc2ccc(CCC(=O)O)cc2)c1 | – | – | – | – | –
17 | 4.5 | 12 | 4.5 | 4.14 | 8 | CCOCCOc1cc(C)c(-c2cccc(COc3ccc(CCC(=O)O)c(F)c3)c2)c(C)c1 | – | – | – | – | –
18 | 87 | 47 | 20 | 3.38 | – | COc1ccc(COc2ccc(CCC(=O)O)cc2)cc1-c1c(C)cccc1C | – | – | – | – | –
19 | 27 | 46 | 22 | 4.04 | 28 | Cc1cccc(C)c1-c1cccc(COc2ccc(CCC(=O)O)cc2)c1 | – | – | – | – | microsomal CLint [9]: 34 µL/min/mg
20 | 10 | 23 | 13 | 3.89 | – | CCOCCOc1cc(C)c(-c2cccc(COc3ccc(CCC(=O)O)cc3)c2)c(C)c1 | – | – | – | – | –
21 | 36 | – | – | – | 69 | Cc1cccc(C)c1-c1cccc(COc2ccc(CCC(=O)O)c(F)c2)c1 | – | – | – | – | microsomal CLint [9]: 39 µL/min/mg
22 | 6.7 | 15 | 14 | 5.08 | – | Cc1cc(OCc2ccccc2)cc(C)c1-c1cccc(COc2ccc(CCC(=O)O)cc2)c1 | – | – | – | – | –
